Active and inactive are the calls of the source. The calls are words filed in the database; no cut-off is given here.
Tests used:
A549 [1] = test: Growth inhibition of human A549 cells at 10 uM after 24 hrs by MTT assay relative to control; assay type: functional; conditions: A549, 24 h, read-out: GI
Outline: (§1)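 Monolayers seeded 24 h before treatment, then exposed to compound, with DMEM or RPMI 1640 plus 10% FBS as growth medium. MTT (5 mg mL–1 stock) incubated 2–4 h at 37 °C, formazan dissolved in DMSO, and absorbance read at 570 nm. Growth inhibition reported as % of control.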

HepG2 [2] = test: Growth inhibition of human HepG2 cells at 10 uM after 24 hrs by MTT assay relative to control; assay type: functional; conditions: HepG2, 24 h, read-out: GI; outline: as §1
KB [3] = test: Growth inhibition of human KB cells at 10 uM after 24 hrs by MTT assay relative to control; assay type: functional; conditions: read-out: GI; outline: as §1
MCF7 [4] = test: Growth inhibition of human MCF7 cells at 10 uM after 24 hrs by MTT assay relative to control; assay type: functional; conditions: MCF7, 24 h, read-out: GI; outline: as §1
HeLa [5] = test: Growth inhibition of human HeLa cells at 10 uM after 24 hrs by MTT assay relative to control; assay type: functional; conditions: read-out: GI; outline: as §1
HCT-116 [6] = test: Growth inhibition of human HCT116 cells at 10 uM after 24 hrs by MTT assay relative to control; assay type: functional; conditions: HCT-116, 24 h, read-out: GI; outline: as §1
A549 [7] = test: Growth inhibition of human A549 cells at 5 uM after 24 hrs by MTT assay relative to control; assay type: functional; conditions: A549, 24 h, read-out: GI; outline: as §1
HepG2 [8] = test: Growth inhibition of human HepG2 cells at 5 uM after 24 hrs by MTT assay relative to control; assay type: functional; conditions: HepG2, 24 h, read-out: GI; outline: as §1
KB [9] = test: Growth inhibition of human KB cells at 5 uM after 24 hrs by MTT assay relative to control; assay type: functional; conditions: read-out: GI; outline: as §1
MCF7 [10] = test: Growth inhibition of human MCF7 cells at 5 uM after 24 hrs by MTT assay relative to control; assay type: functional; conditions: MCF7, 24 h, read-out: GI; outline: as §1
HeLa [11] = test: Growth inhibition of human HeLa cells at 5 uM after 24 hrs by MTT assay relative to control; assay type: functional; conditions: read-out: GI; outline: as §1
HCT-116 [12] = test: Growth inhibition of human HCT116 cells at 5 uM after 24 hrs by MTT assay relative to control; assay type: functional; conditions: HCT-116, 24 h, read-out: GI; outline: as §1
L02 [13] = test: Cytotoxicity against human LO2 cells assessed as reduction in cell growth at 5 to 10 uM after 24 hrs by MTT assay; assay type: cell-based; conditions: l02, 24 h
HCT-116 [14] = test: Growth inhibition of human HCT116 cells at 2.5 uM after 24 hrs by MTT assay relative to control; assay type: functional; conditions: HCT-116, 24 h, read-out: GI; outline: as §1
HCT-116 [15] = test: Potentiation of cisplatin-induced antiproliferative activity against human HCT116 cells assessed as cell growth inhibition at 2.5 uM preincubated for 24 hrs followed by 2.5 uM cisplatin addition and measured after 48 hrs by MTT assay (reference value: 26.98 +/-2.84%); assay type: functional; conditions: read-out: GI
L02 [16] = test: Cytotoxicity against human LO2 cells assessed as reduction in cell growth at 2.5 uM preincubated for 24 hrs followed by cisplatin addition and measured after 48 hrs by MTT assay; assay type: cell-based; conditions: l02, 48 h
HCT-116 [17] = test: Induction of morphological changes in human HCT116 cells assessed as chromatin condensation at 2.5 uM measured after 24 hrs by Hoechst 33258 staining based fluorescence microscopic analysis; assay type: functional, cell-based
HCT-116 [18] = test: Induction of morphological changes in human HCT116 cells assessed as cell shrinkage at 2.5 uM measured after 24 hrs by Hoechst 33258 staining based fluorescence microscopic analysis; assay type: functional
HCT-116 [19] = test: Induction of morphological changes in human HCT116 cells assessed as reduction in number of adherent cells at 2.5 uM measured after 24 hrs by Hoechst 33258 staining based fluorescence microscopic analysis; assay type: functional, cell-based
HCT-116 [20] = test: Potentiation of cisplatin-induced morphological changes in human HCT116 cells assessed as chromatin condensation at 2.5 uM preincubated for 24 hrs followed by cisplatin addition and measured after 48 hrs by Hoechst 33258 staining based fluorescence microscopic analysis; assay type: functional, cell-based
Outline: (§2)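 HCT116 given compound for 24 h, then cisplatin (2.5 μM) for 48 h. Fixed in 4% paraformaldehyde, stained with Hoechst 33258 at 5 μg mL–1, and nuclei examined and counted under a fluorescence microscope. Blue fluorescence quantified, with t-test over three independent experiments.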

HCT-116 [21] = test: Potentiation of cisplatin-induced morphological changes in human HCT116 cells assessed as cell shrinkage at 2.5 uM preincubated for 24 hrs followed by cisplatin addition and measured after 48 hrs by Hoechst 33258 staining based fluorescence microscopic analysis; assay type: functional; outline: as §2
HCT-116 [22] = test: Potentiation of cisplatin-induced morphological changes in human HCT116 cells assessed as reduction in number of adherent cells at 2.5 uM preincubated for 24 hrs followed by cisplatin addition and measured after 48 hrs by Hoechst 33258 staining based fluorescence microscopic analysis; assay type: functional, cell-based; outline: as §2
HCT-116 [23] = test: Induction of apoptosis in human HCT116 cells assessed as viable cells at 2.5 uM after 24 hrs by Annexin V-FITC/propidium iodide staining based flow cytometry (reference value: 76.5%); assay type: functional; conditions: HCT-116, 24 h, read-out: Activity
HCT-116 [24] = test: Induction of apoptosis in human HCT116 cells assessed as early apoptotic cells at 2.5 uM after 24 hrs by Annexin V-FITC/propidium iodide staining based flow cytometry (reference value: 5.75%); assay type: functional
HCT-116 [25] = test: Induction of apoptosis in human HCT116 cells assessed as late apoptotic cells at 2.5 uM after 24 hrs by Annexin V-FITC/propidium iodide staining based flow cytometry (reference value: 7.36%); assay type: functional
HCT-116 [26] = test: Induction of apoptosis in human HCT116 cells assessed as necrotic cells at 2.5 uM after 24 hrs by Annexin V-FITC/propidium iodide staining based flow cytometry (reference value: […]); assay type: functional
HCT-116 [27] = test: Potentiation of cisplatin-induced apoptosis in human HCT116 cells assessed as viable cells at 2.5 uM preincubated for 24 hrs followed by cisplatin addition and measured after 48 hrs by Annexin V-FITC/propidium iodide staining based flow cytometry (reference value: 73.2%); assay type: functional; conditions: read-out: Activity
Outline: (§3)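 HCT116 pretreated with compound for 24 h, then cisplatin at 2.5 μM added for 48 h. Cells harvested, washed in cold PBS, pelleted, stained with annexin V-FITC and propidium iodide, and counted by flow cytometry. Three independent experiments.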

HCT-116 [28] = test: Potentiation of cisplatin-induced apoptosis in human HCT116 cells assessed as early apoptotic cells at 2.5 uM preincubated for 24 hrs followed by cisplatin addition and measured after 48 hrs by Annexin V-FITC/propidium iodide staining based flow cytometry (reference value: 4.07%); assay type: functional; outline: as §3
HCT-116 [29] = test: Potentiation of cisplatin-induced apoptosis in human HCT116 cells assessed as late apoptotic cells at 2.5 uM preincubated for 24 hrs followed by cisplatin addition and measured after 48 hrs by Annexin V-FITC/propidium iodide staining based flow cytometry (reference value: 11.5%); assay type: functional; outline: as §3
HCT-116 [30] = test: Potentiation of cisplatin-induced apoptosis in human HCT116 cells assessed as necrotic cells at 2.5 uM preincubated for 24 hrs followed by cisplatin addition and measured after 48 hrs by Annexin V-FITC/propidium iodide staining based flow cytometry (reference value: 11.3%); assay type: functional; outline: as §3
[31] = target: Serine/threonine-protein kinase ATR (Homo sapiens) (UniProt Q13535); test: Inhibition of ATR in human HCT116 cells assessed as reduction in cisplatin-induced CHK1 expression preincubated for 24 hrs followed by cisplatin addition and measured after 48 hrs by Western blot analysis; assay type: cell-based
Chain of Serine/threonine-protein kinase ATR (Homo sapiens) (Q13535 whole entry, looked up): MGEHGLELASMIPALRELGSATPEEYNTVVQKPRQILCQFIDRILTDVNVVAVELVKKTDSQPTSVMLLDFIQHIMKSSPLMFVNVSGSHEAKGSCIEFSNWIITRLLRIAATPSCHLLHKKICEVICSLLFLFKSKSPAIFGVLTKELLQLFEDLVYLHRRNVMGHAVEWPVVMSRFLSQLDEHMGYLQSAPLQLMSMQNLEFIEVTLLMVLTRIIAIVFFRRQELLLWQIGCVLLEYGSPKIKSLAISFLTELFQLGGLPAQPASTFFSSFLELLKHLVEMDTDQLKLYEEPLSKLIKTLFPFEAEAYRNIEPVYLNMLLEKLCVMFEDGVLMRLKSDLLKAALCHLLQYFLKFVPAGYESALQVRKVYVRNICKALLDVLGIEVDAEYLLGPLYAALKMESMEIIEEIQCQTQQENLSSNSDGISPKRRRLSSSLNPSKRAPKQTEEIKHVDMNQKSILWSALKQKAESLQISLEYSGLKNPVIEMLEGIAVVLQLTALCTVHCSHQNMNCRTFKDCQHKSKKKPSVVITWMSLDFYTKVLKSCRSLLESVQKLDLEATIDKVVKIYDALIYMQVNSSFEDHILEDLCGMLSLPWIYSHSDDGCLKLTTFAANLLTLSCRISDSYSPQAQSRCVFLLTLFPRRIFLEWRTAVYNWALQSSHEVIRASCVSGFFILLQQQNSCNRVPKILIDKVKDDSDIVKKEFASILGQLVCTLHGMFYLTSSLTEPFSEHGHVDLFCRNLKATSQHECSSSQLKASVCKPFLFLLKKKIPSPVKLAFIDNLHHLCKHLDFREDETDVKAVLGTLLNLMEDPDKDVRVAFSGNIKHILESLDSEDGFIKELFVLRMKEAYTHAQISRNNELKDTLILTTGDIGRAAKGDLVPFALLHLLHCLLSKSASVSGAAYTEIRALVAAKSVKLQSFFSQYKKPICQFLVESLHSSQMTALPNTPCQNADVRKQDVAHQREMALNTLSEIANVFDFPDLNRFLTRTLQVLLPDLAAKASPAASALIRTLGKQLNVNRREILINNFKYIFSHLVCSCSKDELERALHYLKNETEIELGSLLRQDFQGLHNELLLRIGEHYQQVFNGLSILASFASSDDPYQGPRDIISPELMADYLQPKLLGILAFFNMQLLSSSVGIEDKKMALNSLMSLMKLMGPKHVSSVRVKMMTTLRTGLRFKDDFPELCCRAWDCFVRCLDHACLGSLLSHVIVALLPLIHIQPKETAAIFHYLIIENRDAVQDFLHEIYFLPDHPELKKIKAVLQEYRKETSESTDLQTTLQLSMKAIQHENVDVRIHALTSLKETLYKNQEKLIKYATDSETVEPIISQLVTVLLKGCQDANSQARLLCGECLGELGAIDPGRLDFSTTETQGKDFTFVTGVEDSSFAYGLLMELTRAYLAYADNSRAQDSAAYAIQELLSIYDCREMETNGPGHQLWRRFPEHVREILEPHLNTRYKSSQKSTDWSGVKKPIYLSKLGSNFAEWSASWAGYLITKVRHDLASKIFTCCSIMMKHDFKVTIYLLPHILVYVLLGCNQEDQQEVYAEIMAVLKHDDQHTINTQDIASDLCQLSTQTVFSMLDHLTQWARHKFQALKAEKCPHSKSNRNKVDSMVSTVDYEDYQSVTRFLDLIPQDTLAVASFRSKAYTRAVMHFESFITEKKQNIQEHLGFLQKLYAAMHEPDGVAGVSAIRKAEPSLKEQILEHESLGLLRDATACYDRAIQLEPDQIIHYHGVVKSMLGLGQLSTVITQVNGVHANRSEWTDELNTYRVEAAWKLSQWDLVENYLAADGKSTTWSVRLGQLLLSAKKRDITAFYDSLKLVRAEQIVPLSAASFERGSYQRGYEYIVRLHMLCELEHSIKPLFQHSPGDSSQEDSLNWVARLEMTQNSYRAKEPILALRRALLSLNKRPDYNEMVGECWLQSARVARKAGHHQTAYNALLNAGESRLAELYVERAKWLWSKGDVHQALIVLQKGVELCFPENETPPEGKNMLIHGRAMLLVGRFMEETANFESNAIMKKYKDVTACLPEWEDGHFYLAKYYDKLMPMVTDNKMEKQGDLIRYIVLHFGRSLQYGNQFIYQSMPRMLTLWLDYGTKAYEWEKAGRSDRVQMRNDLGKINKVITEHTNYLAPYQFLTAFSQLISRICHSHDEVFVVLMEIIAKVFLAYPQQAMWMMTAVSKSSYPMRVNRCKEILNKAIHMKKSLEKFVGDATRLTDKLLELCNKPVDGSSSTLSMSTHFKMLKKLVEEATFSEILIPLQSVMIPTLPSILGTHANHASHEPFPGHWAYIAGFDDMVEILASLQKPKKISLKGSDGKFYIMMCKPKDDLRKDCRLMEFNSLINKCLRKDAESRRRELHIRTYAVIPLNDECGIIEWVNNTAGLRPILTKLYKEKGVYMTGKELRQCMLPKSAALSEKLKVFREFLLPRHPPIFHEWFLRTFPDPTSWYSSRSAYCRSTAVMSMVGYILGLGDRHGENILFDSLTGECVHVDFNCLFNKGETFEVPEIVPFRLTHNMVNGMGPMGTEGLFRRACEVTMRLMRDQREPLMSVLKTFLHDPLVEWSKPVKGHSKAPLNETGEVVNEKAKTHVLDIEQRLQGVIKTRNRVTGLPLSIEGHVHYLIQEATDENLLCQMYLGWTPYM
Outline: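 HCT116 exposed to compound for 24 h before 48 h with cisplatin at 2.5 μM. Lysis in RIPA buffer with protease and phosphatase inhibitors, protein measured by BCA, equal loads run on 12% SDS-PAGE and moved to PVDF. Blocked in 5% milk, anti-CHK1 mouse mAb overnight at 4 °C, HRP secondary and ECL detection, GAPDH as loading control.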

Structure (SMILES): Cc1cccc(-c2nnc(-c3c[nH]c4ncc(-c5ccc(S(C)(=O)=O)cc5)cc4c3=O)o2)c1
- inhibition of growth at 10 µM (A549 [1]): 8.95%
- inhibition of growth at 10 µM (HepG2 [2]): 13.3%
- inhibition of growth at 10 µM (KB [3]): 7.5%
- inhibition of growth at 10 µM (MCF7 [4]): 7.76%
- inhibition of growth at 10 µM (HeLa [5]): 2.57%
- inhibition of growth at 10 µM (HCT-116 [6]): 25.2%
- inhibition of growth at 5 µM (A549 [7]): 7.92%
- inhibition of growth at 5 µM (HepG2 [8]): 13.2%
- inhibition of growth at 5 µM (KB [9]): 3.7%
- inhibition of growth at 5 µM (MCF7 [10]): 1.86%
- inhibition of growth at 5 µM (HeLa [11]): 1.49%
- inhibition of growth at 5 µM (HCT-116 [12]): 20.4%
- Activity (L02 [13]): Non-Toxic
- inhibition of growth at 2.5 µM (HCT-116 [14]): 8.13%
- inhibition of growth at 2.5 µM (HCT-116 [15]): 50.8%
- Activity (L02 [16]): Non-Toxic
- Activity (HCT-116 [17]): Active
- Activity (HCT-116 [18]): Active
- Activity (HCT-116 [19]): Active
- Activity (HCT-116 [20]): Active
- Activity (HCT-116 [21]): Active
- Activity (HCT-116 [22]): Active
- viability at 2.5 µM (HCT-116 [23]): 70.4%
- Activity (HCT-116 [24]): 4.61%
- Activity (HCT-116 [25]): 6.89%
- Activity (HCT-116 [26]): 18.1%
- viability at 2.5 µM (HCT-116 [27]): 52.4%
- Activity (HCT-116 [28]): 6.98%
- Activity (HCT-116 [29]): 17.2%
- Activity (HCT-116 [30]): 23.4%
- inhibition [31]: Dose-dependent effect

Structure (SMILES): Cc1ccc(-c2nnc(-c3c[nH]c4ncc(-c5ccc(S(C)(=O)=O)cc5)cc4c3=O)o2)cc1
- inhibition of growth at 10 µM (A549 [1]): 11.2%
- inhibition of growth at 10 µM (HepG2 [2]): 8.94%
- inhibition of growth at 10 µM (KB [3]): 3.19%
- inhibition of growth at 10 µM (MCF7 [4]): 10.6%
- inhibition of growth at 10 µM (HeLa [5]): 18.5%
- inhibition of growth at 10 µM (HCT-116 [6]): 24.4%
- inhibition of growth at 5 µM (A549 [7]): 6.69%
- inhibition of growth at 5 µM (HepG2 [8]): 6.9%
- inhibition of growth at 5 µM (KB [9]): 0.43%
- inhibition of growth at 5 µM (MCF7 [10]): 6.26%
- inhibition of growth at 5 µM (HeLa [11]): 10.4%
- inhibition of growth at 5 µM (HCT-116 [12]): 20.4%
- Activity (L02 [13]): Non-Toxic
- inhibition of growth at 2.5 µM (HCT-116 [14]): 7.47%
- inhibition of growth at 2.5 µM (HCT-116 [15]): 54.8%
- Activity (L02 [16]): Non-Toxic
- Activity (HCT-116 [17]): Active
- Activity (HCT-116 [18]): Active
- Activity (HCT-116 [19]): Active
- Activity (HCT-116 [20]): Active
- Activity (HCT-116 [21]): Active
- Activity (HCT-116 [22]): Active
- viability at 2.5 µM (HCT-116 [23]): 72.4%
- Activity (HCT-116 [24]): 10.6%
- Activity (HCT-116 [25]): 6.26%
- Activity (HCT-116 [26]): 10.8%
- viability at 2.5 µM (HCT-116 [27]): 31.2%
- Activity (HCT-116 [28]): 20%
- Activity (HCT-116 [29]): 17.7%
- Activity (HCT-116 [30]): 31.2%
- inhibition [31]: Dose-dependent effect

— ChEMBL document CHEMBL4368880, “Synthesis and biological evaluation of 3-(1,3,4-oxadiazol-2-yl)-1,8-naphthyridin-4(1H)-ones as cisplatin sensitizers” (Medchemcomm, 2018)
